Where only a bound is given, the exact number is not on record here.

In data set [1] the test system is Monkey. Nature of the data set: Efficiency of the chelator [(net iron excretion ) / (total iron binding capacity of chelator)] to induce iron clearance in monkey at a peroral dose of 150 uMol/kg. It counts as functional, Cercopithecidae. The gist of the method: (§1)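 Capuchin (Cebus apella) monkeys were iron-loaded with 2–3 iron dextran iv infusions to about 500 mg Fe/kg, then rested at least 60 days. Chelator was given po in 40% Cremophor RH-40/water. Feces and urine were collected every 24 h, from 4 days pre-dose to 5 days post-dose, and iron was measured by flame AAS. Efficiency = (2-day post-dose iron − mean 4-day baseline) / theoretical output for a 2:1 ligand–iron complex, as a percent.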

Data set [2] deals with Rattus norvegicus. The data set can be described thus: Efficiency of the chelator [(net iron excretion ) / (total iron binding capacity of chelator)] to induce iron clearance in rat at a peroral dose of 150 umol/kg. It counts as functional. The gist of the method:
(§2)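 Male Sprague–Dawley rats (~400 g) had bile-duct cannulation under ip pentobarbital. Chelator in 40% Cremophor RH-40/water was given at 150 µmol/kg, po or sc. Bile was collected at 3-h intervals for 24 h and urine every 24 h; iron was measured in both. Net iron = treated minus control excretion, divided by the theoretical 2:1 ligand–iron binding capacity, as a percent.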

In data set [3] the test system is Rattus norvegicus. The data set can be described thus: Chronic toxicity in 5 rats administered by gavage at a dose of 384 [uMol/kg/day] X 10 days, measured as number of deaths. Activity value is 5/5. It counts as organism-based. The following applies: in vivo, po, 240 h.
Data set [4] can be described thus: Octanol-water apparent distribution coefficient measured in TRIS buffer at a pH 7.4. It counts as physicochemical. The gist of the method:
(§3)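 Shake-flask octanol/50 mM TRIS buffer pH 7.4 at 24 °C, with 3–5 min mixing and 1–24 h settling. Phase concentrations were read by UV spectrometry. Values are distribution coefficients uncorrected for partial ionization of the acids.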

The nature of data set [5]: log P value measured in TRIS buffer at a pH 7.4. It counts as physicochemical. The gist of the method: as §3
The subject of data set [6] is Rattus norvegicus. Nature of the data set: Chronic toxicity in 5 rats administered by gavage at a dose of 384 [uMol/kg/day] X 10 days, measured as number of deaths. Activity value is 0/5 (All histopathologies normal; well tolerated for 10-day test period). It counts as organism-based. The following applies: in vivo, po, 240 h.
Data set [7] relates to Monkey. Nature of the data set: Efficiency of the chelator [(net iron excretion ) / (total iron binding capacity of chelator)] to induce iron clearance in monkey at a peroral dose of 300 uMol/kg. It counts as functional, Cercopithecidae. The gist of the method: as §1
In data set [8] the test system is Rattus norvegicus. The data set can be described thus: Efficiency of the chelator [(net iron excretion ) / (total iron binding capacity of chelator)] to induce iron clearance in rat at a peroral dose of 150 uMol/kg. It counts as functional. In a few lines: as §2
Data set [9] concerns Rattus norvegicus. The data set can be described thus: Chronic toxicity in rats administered by gavage at a dose of 384 [uMol/kg/day] X 10 days, measured as number of deaths. Activity value is 0/5 (All histopathologies normal; well tolerated for 10-day test period). It counts as organism-based. Conditions: in vivo, po, 240 h.
For data set [10], the system named is Rattus norvegicus. The data set can be described thus: Efficiency of the chelator [(net iron excretion ) / (total iron binding capacity of chelator)] to induce iron clearance in rat at a subcutaneous dose of 150 uMol/kg. It counts as functional. In a few lines: as §2
Data set [11] has as its system Monkey. The data set can be described thus: Efficiency of the chelator [(net iron excretion ) / (total iron binding capacity of chelator)] to induce iron clearance in monkey at a peroral dose of 75 umol/kg.
The test system of data set [12] is Rattus norvegicus. The data set can be described thus: Chronic toxicity in 5 rats administered by gavage at a dose of 384 [uMol/kg/day] X 10 days, measured as number of deaths. Activity value is 5/5. It counts as organism-based. The following applies: in vivo, po, 240 h.

As a reminder, the logD is lipophilicity at a set pH, counting ionised and neutral species. Regarding `C[C@]1(C(=O)O)CSC(c2ncccc2O)=N1` [DESFERRITHIOCIN], the Efficiency in the data set on Monkey [1] came to 16.1%; in the data set with Rattus norvegicus [2], 5.5%. In the data set with Rattus norvegicus [3], the No. of deaths entry is “Number of deaths 5/5”. For the same compound, the K app in data set [4] is reported as 0.017. The logD in data set [5] was -1.77.
As to `O=C(O)[C@H]1CSC(c2ncccc2O)=N1`, the No. of deaths entry in the data set on Rattus norvegicus [6] is “well tolerated for 10-day test period”. In addition, the Efficiency with Monkey [1] is on record as 4.8%; in the data set with Rattus norvegicus [2], 2.4%; with Monkey [7], 8%. In addition, the K app in data set [4] came to 0.013. For the same compound, the logD in data set [5] is -1.87.
In the case of `O=C(O)[C@H]1CSC(c2ccc(O)cc2O)=N1`, the results for the Efficiency with Monkey [1] and in the data set with Rattus norvegicus [8] were 4.2% and 2.4%, respectively. Also, in the data set on Rattus norvegicus [9], the No. of deaths entry is reported as “well tolerated for 10-day test period”. In addition, the K app in data set [4] came out at 0.063. The logD in [5] is -1.2.
On to `COc1cccc(C2=N[C@@H](C(=O)O)CS2)c1O`, for which the Efficiency in the data set with Rattus norvegicus [2] was found to be 0.9%; in the data set on Rattus norvegicus [10], 0.5%.
On to `O=C(O)[C@@H]1CSC(c2nc3ccccc3cc2O)=N1`, for which the figures for the Efficiency with Rattus norvegicus [2] and in the data set with Monkey [11] were 12.3% and under 0.5%, respectively.
`O=C(O)CC[C@H]1CSC(c2ccccc2O)=N1` returned an Efficiency with Rattus norvegicus [2] of under 0.5%.
`O=C(O)[C@H]1CSC(c2nc3ccccc3cc2O)=N1`: the values for the Efficiency in the data set with Monkey [1] and with Rattus norvegicus [2] were 3.5% and 5.9%, respectively.
Consider `O=C(O)C[C@H]1CSC(c2ccccc2O)=N1`, for which the Efficiency with Rattus norvegicus [2] was under 0.5%.
For the compound `O=C(O)[C@H]1CSC(Cc2ccccc2O)=N1`, the Efficiency in the data set on Rattus norvegicus [2] and in the data set on Rattus norvegicus [10] was under 0.5% throughout.
Consider `O=C(O)C1CN=C(c2ccccc2O)N1` (centres undefined), for which the Efficiency with Rattus norvegicus [2] and in the data set on Rattus norvegicus [10] was under 0.5% in each case.
On to `O=C(O)c1ccc(C2=N[C@@H](C(=O)O)CS2)c(O)c1`, for which the Efficiency with Rattus norvegicus [2] and with Rattus norvegicus [10] was under 0.5% throughout.
As for `O=C(O)[C@H]1CSC(c2ccccc2O)=N1`, the Efficiency in the data set with Rattus norvegicus [2] was found to be 1.4%; in the data set with Monkey [7], 12.4%. The K app in data set [4] came to 0.12. This compound registered a logD in data set [5] of -0.93. Besides, the No. of deaths entry in the data set with Rattus norvegicus [12] is reported as “Number of deaths 5/5”.
As to `O=C(O)[C@H]1CSC(c2cccc(O)c2O)=N1`, the Efficiency in the data set on Rattus norvegicus [8] and in the data set on Rattus norvegicus [10] was under 0.5% each time.
`Cc1ccc(O)c(C2=NC(C(=O)O)CC2)c1.Cl` (centres undefined): the Efficiency in the data set with Rattus norvegicus [2] and in the data set on Rattus norvegicus [10] was under 0.5% in each case.

Values taken from ChEMBL document CHEMBL1132205, “Desazadesmethyldesferrithiocin analogues as orally effective iron chelators” (J Med Chem, 1999).
